# According to ChEMBL document CHEMBL2203121, “DNA cleavage induced by antitumor antibiotic leinamycin and its biological consequences” (Bioorg Med Chem, 2012):
# Active and inactive are the calls of the source. The rule behind the calls is not given here.
# Key:
# [1] = test system: CHO-AA8; assay: Ratio for chinese hamster AA8 cells to chinese hamster BER-mutant EM9 cells; assay type: functional, Cricetulus griseus
# [2] = organism: Cricetulus griseus; assay: Cytotoxicity against chinese hamster BER-mutant EM9 cells assessed as cell survival by clonogenic survival assay; assay type: functional, cell-based
# Procedure, shortened: (§1)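 CHO lines from repair-proficient and repair-mutant backgrounds, grown in RPMI1640 with 10% FCS. Cells plated in triplicate at 400 cells/well and dosed 24 h later with a range of leinamycin concentrations. Colonies grew 14 days and were stained with 1% methylene blue in 50% ethanol. Dye was eluted in isopropanol with 0.4 M HCl and read at 595 nm for relative survival.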
# [3] = test system: Xrs-5; assay: Cytotoxicity against chinese hamster kU86-mutant Xrs-5 cells assessed as cell survival by clonogenic survival assay; assay type: functional, cell-based; conditions: Cricetulus griseus; procedure, shortened: as §1
# [4] = Cytotoxicity against chinese hamster NER-mutant UV135 cells assessed as cell survival by clonogenic survival assay; assay type: functional, cell-based; conditions: Cricetulus griseus; procedure, shortened: as §1
# [5] = Cytotoxicity against chinese hamster NER-mutant UV41 cells assessed as cell survival by clonogenic survival assay; assay type: functional, cell-based; conditions: Cricetulus griseus; procedure, shortened: as §1
# [6] = test system: CHO-AA8; assay: Cytotoxicity against chinese hamster AA8 cells assessed as cell survival by clonogenic survival assay; assay type: functional, cell-based; conditions: Cricetulus griseus; procedure, shortened: as §1
# [7] = Cytotoxicity against human MiaPaCa cells assessed as potentiation of methoxyamine-mediated cytotoxicity by MTT assay; assay type: functional, cell-based; conditions: MIA PaCa-2
# Procedure, shortened: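 MiaPaCa cells in RPMI1640 with 10% FCS were given leinamycin alone or combined with methoxyamine, a BER inhibitor, tested alone up to 25 mM. Survival was measured by MTT, reading solubilised formazan at 595 nm, in triplicate with ±SE.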
# [8] = Cytotoxicity against human MiaPaCa cells by MTT assay; assay type: functional, cell-based; conditions: MIA PaCa-2
# Procedure, shortened: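 MiaPaCa cells in RPMI1640 with 10% FCS were exposed to leinamycin. Viability was read by MTT reduction to formazan, with absorbance of solubilised formazan at 595 nm. Survival was determined in triplicate with ±SE.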
# [9] = test system: Nucleic Acid; assay: Induction of DNA cleavage in 32P-labeled oligomer duplex Sp25 DNA at 2 ug/ml to 100 ug/ml after 24 hrs by PAGE analysis without hot piperidine treatment; assay type: nucleic-acid assay
# Procedure, shortened: (§2)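 5'-32P-end-labelled, gel-purified Sp25 duplex (100 fmol) was incubated with leinamycin at 37°C in 20 mM Tris-HCl pH 7.6, 20 mM NaCl, 1 mM DTT, with no piperidine step. Unreacted drug was removed on a G-10 column. Fragments were resolved on 16% urea-PAGE and quantified by phosphorimaging.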
# [10] = test system: Nucleic Acid; assay: Induction of DNA cleavage in 32P-labeled oligomer duplex Sp25 DNA at 2 ug/ml to 100 ug/ml after 24 hrs by PAGE analysis followed by hot piperidine treatment; assay type: nucleic-acid assay
# Procedure, shortened: (§3)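 5'-32P-end-labelled, gel-purified Sp25 duplex (100 fmol) was incubated with leinamycin at 37°C in 20 mM Tris-HCl pH 7.6, 20 mM NaCl, 1 mM DTT. Drug was removed on a G-10 column, then DNA was heated 30 min in 1 M piperidine. Products were run on 16% urea-PAGE and quantified by phosphorimaging.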
# [11] = test system: Nucleic Acid; assay: Induction of DNA cleavage in 32P-labeled oligomer duplex Sp25 DNA up to 24 hrs by PAGE analysis without hot piperidine treatment; assay type: nucleic-acid assay; procedure, shortened: as §2
# [12] = test system: Nucleic Acid; assay: Induction of DNA cleavage in 32P-labeled oligomer duplex Sp25 DNA after 8 hrs by PAGE analysis with hot piperidine treatment; assay type: nucleic-acid assay; procedure, shortened: as §3
# [13] = Cytotoxicity against chinese hamster NER-mutant UV5 cells assessed as cell survival by clonogenic survival assay; assay type: functional, cell-based; conditions: Cricetulus griseus; procedure, shortened: as §1
# [14] = test system: Nucleic Acid; assay: Inhibition of Leinamycin-induced strand breaks in 32P-labeled 25-bp oligomer duplex Sp25 DNA after 24 hrs by PAGE analysis followed by hot piperidine treatment; assay type: nucleic-acid assay
# Procedure, shortened: (§4)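 5'-32P-end-labeled duplex Sp25 (100 fmol), gel-purified, incubated at 37°C for 24 h with leinamycin, Fe(II)-bleomycin or 1 mM MMS plus increasing methoxyamine in 20 mM Tris–HCl pH 7.6, 20 mM NaCl, 1 mM DTT; drug removed on Sephadex G-10; then 1 M piperidine, 90°C, 30 min; 16% urea–acrylamide gel, PhosphorImager quantification.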
# [15] = test system: Nucleic Acid; assay: Inhibition of Leinamycin-induced strand breaks in 32P-labeled 25-bp oligomer duplex Sp25 DNA after 24 hrs by PAGE analysis without hot piperidine treatment; assay type: nucleic-acid assay
# Procedure, shortened: (§5)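 5'-32P-end-labeled Sp25 duplex (100 fmol) exposed at 37°C for 24 h to leinamycin, Fe(II)-bleomycin or 1 mM MMS with rising methoxyamine levels in 20 mM Tris–HCl pH 7.6, 20 mM NaCl, 1 mM DTT; unreacted drug removed by Sephadex G-10; no piperidine step; denaturing 16% urea–acrylamide gel, PhosphorImager scan.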
# [16] = Potentiation of leinamycin-induced cytotoxicity in human MiaPaCa cells by MTT assay; assay type: functional
# Procedure, shortened: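 MiaPaCa cells grown in RPMI1640 with 10% FCS, exposed to methoxyamine (up to 25 mM), leinamycin or both; viability by MTT reduction, formazan solubilized and read at 595 nm; triplicate determinations, bars ±SE.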
# [17] = test system: Nucleic Acid; assay: Inhibition of Leinamycin-induced strand breaks in 32P-labeled 25-bp oligomer duplex Sp25 DNA at 1mM by PAGE analysis followed by hot piperidine treatment; assay type: nucleic-acid assay; procedure, shortened: as §4
# [18] = test system: Nucleic Acid; assay: Inhibition of methylmethanesulfonate-induced strand breaks in 32P-labeled 25-bp oligomer duplex Sp25 DNA at 1 mM after 24 hrs by PAGE analysis followed by hot piperidine treatment; assay type: nucleic-acid assay; procedure, shortened: as §4
# [19] = test system: Nucleic Acid; assay: Inhibition of bleomycin-induced strand breaks in 32P-labeled 25-bp oligomer duplex Sp25 DNA at 1 mM after 24 hrs by PAGE analysis followed by hot piperidine treatment; assay type: nucleic-acid assay; procedure, shortened: as §4
# [20] = test system: Nucleic Acid; assay: Inhibition of leinamycin-induced strand breaks in 32P-labeled 25-bp oligomer duplex Sp25 DNA at 1mM after 24 hrs by PAGE analysis without hot piperidine treatment; assay type: nucleic-acid assay; procedure, shortened: as §5
# [21] = test system: Nucleic Acid; assay: Inhibition of bleomycin-induced strand breaks in 32P-labeled 25-bp oligomer duplex Sp25 DNA at 1 mM by PAGE analysis without hot piperidine treatment; assay type: nucleic-acid assay; procedure, shortened: as §5
# [22] = test system: Nucleic Acid; assay: Inhibition of methyl methanesulfonate-induced strand breaks in 32P-labeled 25-bp oligomer duplex Sp25 DNA at 1 mM by PAGE analysis without hot piperidine treatment; assay type: nucleic-acid assay; procedure, shortened: as §5
compound,measurement,setting,value
C/C1=C\[C@@H](O)C(=O)/C=C/C=C\c2csc(n2)[C@@H](C)NC(=O)C[C@@]2(CC1)[S+]([O-])SC(=O)[C@]2(C)O (some centres not stated) [LEINAMYCIN],Ratio,[1],>3
same,Activity,[2],Active
same,Activity,[3],Active
same,IC50,[4],2 ng/mL
same,IC50,[5],3 ng/mL
same,IC50,[6],10 ng/mL
same,IC50,[7],15 ng/mL
same,IC50,[8],40 ng/mL
same,Activity,[9],Dose-dependent effect
same,Activity,[10],Dose-dependent effect
same,Activity,[11],Active
same,Activity,[12],Active
same,IC50,[13],3 ng/mL
CON [METHOXYAMINE],Activity,[14],Active
same,Activity,[15],Active
same,fold change (FC),[16],2.5
same,Activity,[17],inactive
same,Activity,[18],inactive
same,Activity,[19],inactive
same,Activity,[20],inactive
same,Activity,[21],inactive
same,Activity,[22],inactive
